Assay [1] concerns Staphylococcus aureus. The assay is described as follows: Antibacterial activity against Staphylococcus aureus ATCC 6538 P at below 625 ug/mL after 24 hrs by broth microdilution method. Type of assay: functional, organism-based. The procedure, abridged:
(§1)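 Broth microdilution in LAPTg medium (pH 6.8). Inoculum set to 0.5 McFarland (10⁸ CFU/mL), then diluted to 10⁵ CFU/mL and confirmed by plate counts. Added to 0.1 mL broth containing compound over 5000 to 156.2 µg/mL, with DMSO as solvent. Incubated 24 h at 37 °C. MIC taken as the lowest concentration with no visible growth.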
In general terms: Broth dilution looks for growth in wells or tubes with falling amounts of substance.

In assay [2] the test system is Staphylococcus aureus. Nature of the assay: Antibacterial activity against Staphylococcus aureus F7 at below 625 ug/mL after 24 hrs by broth microdilution method. Type of assay: functional, organism-based. The procedure, abridged: as §1

The source made the active and inactive calls. No cut-off for these calls is given here.

As for `COC(=O)CC1=C(C(C)=O)CC(C)(C)C[C@H]2C[C@@]12C`, the outcome in the assay on Staphylococcus aureus [1] and in the assay on Staphylococcus aureus [2] was inactive.

Take `CC1(C)C[C@H]2C[C@@]2(C)C2=CC(=O)[C@@](C)(O)[C@@H]2C1`: the outcome with Staphylococcus aureus [1] and with Staphylococcus aureus [2] was inactive.

As for `CC1(C)S[C@@H]2[C@H](NC(=O)Cc3ccccc3)C(=O)N2[C@H]1C(=O)O`, the outcome with Staphylococcus aureus [1] and in the assay with Staphylococcus aureus [2] was Active.

As for `CC1(C)CC2=C(C(=O)O[C@]2(C)O)[C@]2(C)C[C@@H]2C1`, the outcome with Staphylococcus aureus [1] and in the assay with Staphylococcus aureus [2] was inactive.

Take `C[C@H]1C(=O)C=C2[C@H]1CC(C)(C)C[C@H]1C[C@@]21C`: the result in the assay with Staphylococcus aureus [1] and with Staphylococcus aureus [2] was inactive.

In the case of `CC1(C)C[C@H]2C[C@@]2(C)C2=CC(=O)[C@@]3(C)O[C@@]23C1`, the result in the assay on Staphylococcus aureus [1] and with Staphylococcus aureus [2] was inactive.

As for `Cc1oc(=O)cc2c1CC(C)(C)C[C@H]1C[C@@]21C`, the outcome in the assay with Staphylococcus aureus [1] and in the assay on Staphylococcus aureus [2] was inactive.

`C[C@@H]1OC(=O)C2=C1CC(C)(C)C[C@H]1C[C@@]21C`: the result in the assay with Staphylococcus aureus [1] and in the assay with Staphylococcus aureus [2] was inactive.

With `CC1(C)C=C2C(=CC(=O)[C@@]2(C)O)[C@]2(C)C[C@@H]2C1`, the result with Staphylococcus aureus [1] and in the assay with Staphylococcus aureus [2] was inactive.

The record behind these values is ChEMBL document CHEMBL1146456, “Africane-type sesquiterpenoids from the Argentine liverwort Porella swartziana and their antibacterial activity” (J Nat Prod, 2004).
